Assay outcomes as filed in PubChem BioAssay.
UPR XBP1 act = activators of adaptive XBP1 UPR arm, primary screen, cell-based, CHO-XBP1 luciferase reporter, luminescence, uHTS; IRE1-XBP1 UPR activation; percent of tunicamycin response, DMSO as zero; activation, % at 20 µM; 330,000 compounds, 0.33% hits;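 active = versus positive control, 20 µM dose yields 30% or more activation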
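Material: IRE1-XBP1 luciferase reporter CHO line / Quantity: one thousand reporter cells per well / Buffer or medium: F12 with 10% serum / Compound: 20 µM single concentration, DMSO 1% / Times: 6 h treatment, 37 °C / Detection: Steady-Glo luciferase glow luminescence, 10 min after reagent addition / Benchmarks: tunicamycin high, DMSO low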
PvdQ acylase = P. aeruginosa PvdQ acylase inhibitors, primary screen, biochemical, fluorescence, plate reader and imaging, single point; AID 488965, 2010; purified PvdQ acylase; PvdQ acylase [Pseudomonas aeruginosa LESB58]; inhibition, % at 10 µM; 340,000 compounds, 0.063% hits; in the data active = inhibition above about 30%, passing the limit was not always enough; inconclusive = no clear call, values can overlap the other calls
UPR CHOP act = activators of apoptotic CHOP UPR arm, primary screen, cell-based, CHO-CHOP luciferase reporter, luminescence, uHTS; UPR activation; percent of tunicamycin response over DMSO baseline; activation, % at 10 µM; 330,000 compounds, 0.34% hits; AID 449763, 2010;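 active = at 10 µM dose, activation of 40% or more, normalized to positive control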
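Test system: CHO-CHOP cells, stable luciferase reporter of PERK-eIF2a-CHOP signalling | Quantity: 500 CHO-CHOP cells per well | Buffer or medium: F12 plus 10% serum | Compound dosing: 10 µM single point, 0.5% DMSO | Schedule: 6 h compound treatment, 37 °C | Signal: Luciferase luminescence | Control set: Tunicamycin high control, DMSO low control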
CHOP inhibitor = inhibitors of CHOP promoter induction, primary screen, cell-based, unfolded protein response, luciferase reporter; inhibition, % at 10 µM; 220,000 compounds, 3.8% hits; CHO-K1 CHOP-promoter luciferase, tunicamycin-induced, 15-18 h;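 active = compounds that reduced the stress-induced luciferase reporter signal by more than about 70% of percent inhibition, limit read from the data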
Of the large screens only hits and unclear results are named; the others gave an inactive call. This excerpt belongs to a sample that is enriched for hits.

CCOC(=O)C1=C(C)NC(=O)NC1c1ccc(-c2ccc(Cl)cc2)o1 (centres undefined)	none
CSc1ccc(C2C(C#N)=C(N)Oc3c2ccc(=O)c2c(C)oc(C)c32)cc1 (centres undefined)	CHOP inhibitor 83
CCC(CO)Nc1nc(NCc2ccccc2)c2ncn(C(C)C)c2n1 (centres undefined)	none (no result: UPR XBP1 act, PvdQ acylase, UPR CHOP act)
CNc1cc(CSC)nc(SCc2ccc(Cl)cc2Cl)n1	CHOP inhibitor 77
COc1ccc(CN(C(=O)CN2C(=O)COc3ccccc32)C2CCCC2)c(OC)c1	none
Cc1nn(C)c(C)c1/C=N/NC(=O)C(C)(C)Oc1ccc(Cl)cc1	none
CC(C)c1nc(Cl)c(C#N)c2c1CCCC2	CHOP inhibitor 85
CCCCN(CCCC)CP(=O)(c1ccccc1)c1ccccc1	CHOP inhibitor 73.1
COn1c(SCC(N)=O)nc2ccccc2c1=O	none
CCOC(=O)C1=C(C)NC(=S)NC1c1ccc(-c2cccc(Cl)c2C)o1 (centres undefined)	CHOP inhibitor 75.2
N#C/C(=C\C=C\c1ccccc1)C(=O)Nc1ccccc1	CHOP inhibitor 73.4
CCOc1ccc(-c2csc(/C(C#N)=C\c3ccc(O)c([N+](=O)[O-])c3)n2)cc1	CHOP inhibitor 93.7
Nc1nc(Cl)cc(N2CCC(c3cc(-c4ccc(Cl)cc4)n[nH]3)CC2)n1	none
CCOC(=O)N1CCN(S(=O)(=O)c2ccc(C(=O)Nc3nc4ccc(F)cc4s3)cc2)CC1	CHOP inhibitor 84.1
NS(=O)(=O)c1cc(C(=O)Nc2ccc3c(c2)CCC3)ccc1Cl	none (no result: CHOP inhibitor)
Cc1ccc2nc(-c3ccc(NC(=S)NC(=O)CC(C)C)cc3)sc2c1	CHOP inhibitor 96.1
COc1ccc(CNC(=O)CCCn2nc([N+](=O)[O-])cc2C)cc1	none
CC(C)CC(=O)Nc1c(C(=O)N2CCN(Cc3ccccc3)CC2)oc2ccccc12	none (no result: CHOP inhibitor)
O=C(Cn1c(C2CC2)nc2ccccc2c1=O)Nc1ccc(Br)cc1	CHOP inhibitor 84.3
COc1ccc(-c2cc(CCCC(=O)N3CCN(c4ccc(OC)cc4)CC3)no2)cc1	CHOP inhibitor 95
COc1cccc(C=NNc2nc3ccccc3s2)c1OC	none (no result: UPR XBP1 act, UPR CHOP act, CHOP inhibitor)
N#CCn1c(C2CCCCC2)nc2ccccc2c1=O	PvdQ acylase 35.1
O=C(CSc1ccc(Cl)cc1)Nc1cccc(-c2nc3ncccc3o2)c1	CHOP inhibitor 72.9
COc1cc(-c2nc3ccc4ccccc4c3c3c2CCC3)ccc1O	CHOP inhibitor 86
COc1cc(C)ccc1OCCOc1c(C)cccc1Cl	CHOP inhibitor 71
COc1cccc(CN(Cc2ccco2)C(c2ccc(F)cc2)c2nnnn2C(C)(C)C)c1 (centres undefined)	none
Cc1cccc(N=C2NN=C(c3c(C)[nH]c4ccccc34)CS2)c1	CHOP inhibitor 72
Cc1ccc2nc(-c3ccc(SCC(=O)O)nc3)[nH]c2c1	none
COC(=O)c1c(C(=O)c2ccc(Br)cc2)n(C)c2ccccc12	none (no result: CHOP inhibitor)
Cc1cc(C)cc(OCc2nnc(N)s2)c1	none
Cc1ccc2nc(N/N=C\c3ccc([N+](=O)[O-])o3)nc(-c3ccccc3)c2c1	none
Cc1cc([N+](=O)[O-])nn1CCCC(=O)Nc1cc(Oc2ccc(F)cc2)cc([N+](=O)[O-])c1	CHOP inhibitor 70
CCC(CC)c1nnc(NC(=O)CCc2ccccc2OC)s1	none (no result: CHOP inhibitor)
CSc1ccccc1NC(=O)CSCc1ccccc1Br	CHOP inhibitor 71.8
O=[N+]([O-])c1ccc(/C=N/Nc2nc(-c3ccccc3)c3cc(Br)ccc3n2)o1	CHOP inhibitor 82.4
N#Cc1cc(-c2ccccc2)nc(Oc2ccc(Cl)cc2)n1	CHOP inhibitor 71
COCCCNC(=O)CN1CCN(Cc2ccc(Cl)cc2)C1=O	none
COc1ccc2cc3cc(C(=O)NCc4ccco4)oc3nc2c1	none
Cc1oc2cc(O)ccc2c(=O)c1-c1cnn(-c2ccccc2)c1	none
COc1ccc(NC(=O)CCC(=O)N2CCOCC2)c([N+](=O)[O-])c1	none (no result: CHOP inhibitor)
CN1/C(=C\C=C(/C#N)C(=O)Nc2ccc(Cl)cc2)C(C)(C)c2ccccc21	CHOP inhibitor 75.4
CN(C)S(=O)(=O)n1cc(/C=C(\NC(=O)c2ccccc2F)C(=O)NCCCn2ccnc2)c2ccccc21	none (no result: CHOP inhibitor)
CC(C)CC(NC(=O)C(CC(C)C)NC(=O)OC(C)(C)C)C(N)=O (centres undefined)	none
O=C(CSc1nnc(-c2ccccc2)o1)Oc1ccc(Br)cc1	CHOP inhibitor 81
CCOC(=O)Cc1cnc(NC(=O)NC(C(=O)OCC)(c2ccccc2)C(F)(F)F)s1 (centres undefined)	CHOP inhibitor 85
CC1CCc2nc(NC(=O)CN3CCN(Cc4ccc5c(c4)OCO5)CC3)sc2C1 (centres undefined)	CHOP inhibitor 82.5
CCc1ccc2[nH]c(=O)c(CN(Cc3ccccc3)C(=O)Nc3ccccc3OC)cc2c1	CHOP inhibitor 73
Cc1ccc(/C=C/C2=NN(Cc3ccccc3Cl)C(=O)CC2)cc1	CHOP inhibitor 73.7
COc1ccc(OC)c(-c2cc(C3CCN(c4ncccc4[N+](=O)[O-])CC3)[nH]n2)c1	none
Cc1cc(N2CCN(C(=O)c3ccco3)CC2)n2nc(C)c(-c3ccccc3)c2n1	none (no result: UPR XBP1 act, UPR CHOP act)
CN(C(=O)c1ccco1)c1nc(-c2ccccc2)cs1	none (no result: CHOP inhibitor)
CCO[C@H]1OC(C(=O)N2CCN(Cc3ccc4c(c3)OCO4)CC2)=C[C@@H](c2ccc(Br)cc2)[C@@H]1CCCO	none
O=C(Nc1ccsc1C(=O)NC1CCCCC1)c1ccc(F)cc1	CHOP inhibitor 70
COC(=O)c1oc2ccc(Br)cc2c1NC(=O)CCCN1C(=O)c2ccccc2C1=O	CHOP inhibitor 95
COc1ccccc1/C=C/C=N/NC(=O)c1ccc2nc[nH]c2c1	none (no result: PvdQ acylase)
O=C(/C=C/c1cccc(Cl)c1)c1ccc([N+](=O)[O-])o1	none (no result: CHOP inhibitor)
CCOc1ccc2nc(SCC(=O)NCc3ccco3)sc2c1	none
CC(C)CC1NC(=O)N(CC(=O)Nc2ccc3c(c2)CCC3)C1=O (centres undefined)	none
Nc1nc(-c2ccccc2)c(-c2ccc([N+](=O)[O-])cc2)s1	CHOP inhibitor 74.2
COc1ccc(Cn2nc(-c3ccccc3)c(N3CCCCC3)cc2=O)cc1	CHOP inhibitor 74
NC(=O)NC(Cc1ccccc1)c1ccccc1 (centres undefined)	none
COc1cc(/C=C/C(=O)OCC(=O)NCCC2=CCCCC2)ccc1O	none
CCCN1CCC(=O)N(CCN=[N+]=[N-])CC1	none (no result: CHOP inhibitor)
Cc1nc2ccc(NC(=O)CCS(=O)(=O)c3ccccc3)cc2s1	none
COc1cc2[nH]c(=O)n(CCC(=O)N3CCN(c4cccc(C)c4C)CC3)c(=O)c2cc1OC	CHOP inhibitor 93
Cc1cc(N2CCN(C(=O)c3ccco3)CC2)n2nc(-c3cccc(Cl)c3)cc2n1	CHOP inhibitor 96
Cc1cc2c(s1)c1cnn(CC(=O)NCCc3ccccc3)c(=O)c1n2C	CHOP inhibitor 87 (no result: PvdQ acylase)
Oc1ccc(-c2csc(-c3cccnc3)n2)cc1O	none
COc1ccc(NC(=O)c2nc[nH]c2C(=O)N[C@@H](C)C(=O)OC(C)(C)C)cc1	none
CCOC(=O)c1c(-c2ccc(F)cc2)csc1NC(=O)C1CCCO1 (centres undefined)	CHOP inhibitor 75.0
Cc1cc(C2=NNC(=NC3CC3)SC2)c(C)n1Cc1ccco1	CHOP inhibitor 95 (no result: UPR XBP1 act, UPR CHOP act)
